Data taken from ChEMBL document CHEMBL3817814, “Development and Characterization of a Potent Free Fatty Acid Receptor 1 (FFA1) Fluorescent Tracer” (J Med Chem, 2016).

Key:
[1] = target: T1, Free fatty acid receptor 1 (Homo sapiens, UniProt O14842); assay: Binding affinity to N-terminal NLUC-tagged FFA1 receptor (unknown origin) expressed in human Flp-In T-REX-293 cell membrane coexpressing mGluR5 incubated for 1 hr by equilibrium BRET assay; assay type: cell membranes
Procedure, shortened: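 Membranes from NLUC-FFA1 Flp-In T-REx 293 cells (induced 24 h, 100 ng/ml doxycycline) were used at 5 µg protein/well in 50 mM HEPES, 100 mM NaCl, 10 mM CaCl2, 10 mM MgCl2. Varying tracer concentrations, up to 100 nM, were incubated 1 h at 25 °C, with 10 µM unlabeled agonist defining non-specific binding. Nano-Glo (1:800 final) was added, then 460/545 nm emission read after 5 min. Kd came from saturation fits.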

[2] = target: T1, Free fatty acid receptor 1; assay: Agonist activity at eYFP-tagged FFA1 receptor (unknown origin) expressed in human Flp-In T-REX-293 cells measured for 90 secs by Fura-2 AM dye based calcium mobilization assay; assay type: functional, cell-based
Procedure, shortened: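 Flp-In T-REx 293 cells with doxycycline-inducible FFA1-eYFP were plated 50,000/well and induced with 100 ng/ml doxycycline 24 h before assay. Cells were Fura-2 AM loaded 45 min, washed three times and kept 15 min in HBSS. […] Mean ± S.E.M., n=3.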

[3] = target: T1, Free fatty acid receptor 1; assay: Binding affinity to N-terminal NLUC-tagged FFA1 receptor (unknown origin) expressed in human Flp-In T-REX-293 cell membrane coexpressing mGluR5 preincubated for 5 mins followed by TUG-905 addition measured after 15 mins by kinetic BRET assay; assay type: cell membranes
Procedure, shortened: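 Membranes (2.5 µg protein/well) were pre-incubated 5 min at 25 °C with Nano-Glo (1:800 final), and 460/545 nm emission was read every 20 s at 25 °C. After 60 s, tracer (100 nM final) was injected; 5 min later 10 µM unlabeled agonist was injected and reading continued 15 min. Non-specific signal from wells pre-dosed with unlabeled agonist was subtracted, giving koff and kon.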

[4] = target: T1, Free fatty acid receptor 1; assay: Agonist activity at FFA1 receptor (unknown origin) expressed in human […] cells measured for 90 secs by Fura-2 AM dye based calcium mobilization assay relative to TUG-770; assay type: functional, cell-based
Procedure, shortened: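 Untagged FFA1 constitutively expressed in N1-FFA1 cells, plated 15,000/well 24 h ahead. Cells loaded 45 min with Fura-2 AM, washed three times, then held 15 min in HBSS. Emission at 510 nm from 340/380 nm excitation was recorded before and for 90 s after compound addition. The peak 340/380 ratio gave concentration-response curves.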

[5] = target: T1, Free fatty acid receptor 1; assay: Agonist activity at human C-terminal eYFP-tagged FFA1 receptor expressed in HEK-293 cells assessed as beta-arrestin2 recruitment incubated for 5 mins by BRET assay relative to TUG-770; assay type: cell-based; settings: HEK293
[6] = target: T1, Free fatty acid receptor 1; assay: Agonist activity at human C-terminal eYFP-tagged FFA1 receptor expressed in HEK-293 cells assessed as beta-arrestin2 recruitment incubated for 5 mins by BRET assay; assay type: cell-based, HEK293
[7] = target: T1, Free fatty acid receptor 1; assay: Displacement of 3-(2-Fluoro-4-((2'-methyl-4'-(2-(2-((7-nitrobenzo[c][1,2,5]-oxadiazol-4-yl)amino)ethoxy)ethoxy)-[1,1'-biphenyl]-3-yl)-methoxy)phenyl)propanoic acid from N-terminal NLUC-tagged FFA1 receptor (unknown origin) expressed in human Flp-In T-REX-293 cell membrane coexpressing mGluR5 incubated for 1 hr by equilibrium BRET assay; assay type: cell membranes
[8] = target: T1, Free fatty acid receptor 1; assay: Agonist activity at FFA1 receptor (unknown origin) expressed in human […] cells measured for 90 secs by Fura-2 AM dye based calcium mobilization assay; assay type: functional, cell-based
Procedure, shortened: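 N1-FFA1 cells constitutively expressing untagged FFA1 were plated 24 h before the assay. They were loaded with Fura-2 AM for 45 min, washed three times, and held 15 min in HBSS. Fura-2 emission at 510 nm (340 or 380 nm excitation) was read before and for 90 s after compound addition. The peak 340/380 ratio gave concentration-response curves for potency.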

T1 sequence (O14842 whole entry): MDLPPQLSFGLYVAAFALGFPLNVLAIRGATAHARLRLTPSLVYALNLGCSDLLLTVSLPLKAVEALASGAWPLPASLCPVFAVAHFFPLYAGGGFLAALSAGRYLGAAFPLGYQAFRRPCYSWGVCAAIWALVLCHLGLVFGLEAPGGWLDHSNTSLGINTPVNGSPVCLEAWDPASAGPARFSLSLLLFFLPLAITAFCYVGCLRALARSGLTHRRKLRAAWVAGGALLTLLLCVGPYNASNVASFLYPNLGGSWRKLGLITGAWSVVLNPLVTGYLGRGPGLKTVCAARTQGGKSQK

| SMILES | Emax [5] [%] | EC50 [6] [nM] | Ki [7] [nM] | further results |
| --- | --- | --- | --- | --- |
| Cc1cc(OCCOCCNc2ccc([N+](=O)[O-])c3nonc23)ccc1-c1cccc(COc2ccc(CCC(=O)O)c(F)c2)c1 | – | – | – | Kd [1]: 7.4 nM; EC50 [2]: 187 nM; Kd [3]: 4 nM |
| Cc1cc(Oc2ncc(C(F)(F)F)cc2Cl)ccc1CC1SC(=O)NC1=O (stereo not drawn) | 95 | 55 | 69.2 | – |
| O=C(O)CCc1ccc(C#Cc2cccc(OCCOCCNc3ccc([N+](=O)[O-])c4nonc34)c2)cc1F | – | – | – | EC50 [2]: > 1000 nM |
| O=C(O)CCc1ccc(NCc2cccc(Oc3ccccc3)c2)cc1 [GW9508] | 86 | – | 219 | – |
| O=C(O)CCc1ccc(OCc2ccccc2)cc1 [BENZYLOXYPHENYLPROPANOIC ACID] | 90 | – | 13800 | – |
| Cc1ccccc1-c1cccc(CNc2ccc(CCC(=O)O)cc2)c1 | 114 | – | – | – |

The next lines start with results.

| Emax [5] [%] | EC50 [6] [nM] | Ki [7] [nM] | SMILES | further results |
| --- | --- | --- | --- | --- |
| 89 | – | – | Cc1cc(OCCCS(C)(=O)=O)cc(C)c1-c1cccc(COc2ccc3c(c2)OC[C@H]3CC(=O)O)c1 | Emax [4]: 108% |
| 95 | – | – | N#CCc1ccccc1C#Cc1ccc(CCC(=O)O)cc1 | – |
| 100 | 67.6 | 631 | Cc1ccccc1C#Cc1ccc(CCC(=O)O)cc1 | – |
| 130 | 7940 | – | CCCCCCCCCCCC(=O)O [DODECANOATE] | EC50 [8]: 759 nM; Emax [4]: 116%; pKb [7]: 4.46 |
